An excerpt weighted towards active compounds, which were near 2.2% of everything screened.
NR2E3 ag-1 = activates human photoreceptor nuclear receptor NR2E3; Q9Y5X4; GST-NR2E3/biotin-RetCOR TR-FRET, 1536-well; inhibition of corepressor binding, % at 4.78 µM; 320,000 compounds, 0.12% hits;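 active means percent inhibition above the cutoff of mean plus 3 SD of all tested compounds, set per screening campaign, cut at about 20% in these data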;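 further: 0% = DMSO wells and 100% = biotin wells as full block of FRET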
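System: GST-tagged NR2E3 plus biotinylated RetCOR corepressor; Buffer or medium: pH 7.5 Tris-based buffer; Probe or stimulus: RetCOR corepressor, biotinylated, 7 nM; Doses: compound at 4.8 µM, single dose; Schedule: 5 h incubation at 4 °C; Technique: time-resolved FRET; Evaluation: percent inhibition of TR-FRET ratio; Replication: one well per compound, singlicate testing.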
miR-122 sensor = miR-122 inhibition in Huh7 cells | 340,000 compounds, 0.3% hits | AID 602342 | activation (reporter increase), % at 12.5 µM | Huh7 miR-122 Renilla luciferase sensor, 48 h; neutral wells = 0, positive control = 100;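 active means mean replicate activation score at least 90 and every replicate individually at or above 90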;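 further: higher luciferase means less miR-122 activity so hits act as miR-122 inhibitors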
FGF22 binding = FGF22 (human) thermal shift binding; Q9HCT0; recombinant FGF22 thermal shift, SYPRO orange fluorescence; percent of sucrose octasulfate shift, DMSO zero; activity (Tm shift, normalised), % at 9.99 µM; 340,000 compounds, 1.5% hits; AID 651658;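 active means mean Tm shift, scaled 0 neutral to 100 positive control, at about 1.3% or above, every replicate too, limit read from the data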
697 NFkB inh = lowers PMA/ionomycin-induced NF-kB signal in 697 B cells; 697 B-cell NF-kB luciferase reporter, 16 h; inhibition, % at 4 µM; 330,000 compounds, 0.33% hits; AID 435022; in the data active means inhibition above about 35%
NR2E3 ag-2 = agonists of human NR2E3 nuclear receptor. Q9Y5X4. CHO-S Gal4-NCOR/VP16-NR2E3 two-hybrid, luciferase. inhibition of corepressor binding, % at 3.98 µM. 360,000 compounds, 0.35% hits. AID 602229;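 active means inhibition above the mean of all tested compounds plus 3 SD, cut at about 70% in these data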;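 further: 0% = DMSO with NR2E3 transfected cells and 100% = cells lacking NR2E3 construct; higher means lower luciferase signal from less NR2E3 corepressor binding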
Jurkat NFkB inh = inhibitors of the PMA/ionomycin-induced NF-kB reporter in Jurkat cells | PMA/ionomycin-induced NF-kB luciferase reporter, luminescence | inhibition, % at 4 µM | 330,000 compounds, 0.53% hits; in the data active means inhibition above about 50%
NR2E3 agonist cf = confirmation of human NR2E3 nuclear receptor agonists; 360 compounds, 39% hits; shares compounds with NR2E3 ag-1; cell-free NR2E3 corepressor release, TR-FRET, 5 h; AID 2379; activation (reported as inhibition), % at 3.98 µM; in the data active means activation above about 20%
PPARg-NCOR2 ag = releases PPARgamma from NCOR2 in NR2E3 counter-screen. shares compounds with NR2E3 ag-1. TR-FRET PPARg-NCOR2 coregulator interaction, biochemical. inhibition, % at 3.98 µM. 360 compounds, 45% hits; in the data active means inhibition above about 20%;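 further: 0% = DMSO vehicle and 100% = wells without protein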
Starred values were filed as active, the others as inactive; / = not tested or not shown; [ ] = remark or other dose.

SMILES | NR2E3 ag-1 | miR-122 sensor | FGF22 binding | 697 NFkB inh | NR2E3 ag-2 | Jurkat NFkB inh | NR2E3 agonist cf | PPARg-NCOR2 ag
CCN(CC)S(=O)(=O)c1cc(C(=O)OCC(=O)Nc2cccc(S(=O)(=O)N(C)C)c2)ccc1F | 22* | -3 | 0 | 17 | 1 | 6 | -6 | -6
Cc1ccc(C(=O)C2=C(O)C(=O)N(CCCn3ccnc3)C2c2ccc(OC(C)C)cc2)o1 (stereo not given) | 28* | -2 | / | 2 | -8 | 2 | 5 | 3
Cc1cc(-c2ccc(Cl)cc2)c(C#N)c(N)n1 | 39* | -4 | 0 | -3 | -33 | -18 | 26* | 26*
Cc1noc(C)c1NC(=O)N(C)C[C@H]1Oc2c(NC(=O)C3CC3)cccc2C(=O)N([C@@H](C)CO)C[C@H]1C | / | -3[16.7 µM] | 1 | / | / | / | / | /
COc1cccc2cc(C(=O)C3=C(O)C(=O)N(c4cc(C)on4)C3c3cccs3)oc12 (stereo not given) | 33* | / | 0 | 6 | -10 | 1 | 36* | 42*
COCCC(=O)NC1CCCc2c1cnn2-c1cccc(C)c1C (stereo not given) | -2 | / | 0 | -6 | -28 | 5 | / | /
Cc1ccc(-c2cc(C(=O)O)c3cc(Br)ccc3n2)o1 | 31* | -5 | 0 | 13 | -28 | 6 | 24* | 36*
COc1cc(/C=C2/C(=O)N(c3ccc([N+](=O)[O-])cc3)N=C2N2CCOCC2)ccc1O | 29* | -18 | 0 | 13 | 1 | -14 | -5 | 48*
O=[N+]([O-])c1ccc(NN=Cc2ccc(O)cc2O)nc1 | / | 9 | 0 | / | -53 | / | / | /
CCCCc1nnc(NC(=O)CSc2nc(O)c(Cc3ccccc3)c(=O)[nH]2)s1 | 26* | / | 0 | -9 | 27 | -15 | -6 | -5
CCCN(C)C[C@@H]1Oc2ncc(/C=C/c3ccccc3)cc2C(=O)N([C@H](C)CO)C[C@@H]1C | / | -2[16.7 µM] | 0 | / | / | / | / | /
Cc1ccccc1-c1cnc2c(c1)C(=O)N([C@@H](C)CO)C[C@H](C)[C@H](CN(C)CC1CCCCC1)O2 | / | 3[16.7 µM] | 0 | / | / | / | / | /
C[C@H](CO)N1C[C@H](C)[C@@H](CN(C)C(=O)C2CC2)Oc2cc(-c3ccccc3)ccc2S1(=O)=O | / | 16[16.7 µM] | / | / | / | / | / | /
CC(=O)c1sc2nc(SCC(=O)NCCc3ccccc3)[nH]c(=O)c2c1C | 32* | / | 0 | -5 | 10 | 10 | 13 | 20*
CCc1cc2cc(C(=O)Nc3ccc(C)cc3)sc2s1 | 33* | 4 | / | 5 | 1 | -35 | 20* | 23*
Cc1ccc(CNC(=O)c2cc3c(s2)CN(Cc2ccccc2)C3)cc1 | 21* | -4 | 0 | 14 | 1 | 0 | -6 | -3
COC(=O)c1cc2sc(Cl)cc2n1Cc1nc(-c2ccccc2)oc1C | 25* | 0 | 0 | 18 | 2 | 2 | -4 | -8
CCN(CC)C(=O)C1=C(C)N(Cc2ccc(C(C)(C)C)cc2)C(=O)C(CC(=O)NC2CCCCC2)C1 (stereo not given) | / | -1 | 0 | / | 13 | / | / | /
CC1Cc2cc(/C(O)=C3/C(=O)C(=O)N(Cc4ccco4)C3c3cccs3)ccc2O1 (stereo not given) | 22* | -7 | / | -80 | -9 | -81 | 5 | 7
Cc1noc(C)c1NC(=O)N(C)C[C@H]1Oc2ccc(NS(=O)(=O)c3ccccc3)cc2C(=O)N([C@@H](C)CO)C[C@H]1C | / | 0[16.7 µM] | 0 | / | / | / | / | /
Cc1ccc(C(=O)C2=C(O)C(=O)N(Cc3ccco3)C2c2cccc(Br)c2)o1 (stereo not given) | 31* | -6 | 0 | 6 | -32 | 1 | 16 | 12
Cn1cc(Cl)c(-c2n[nH]c(=S)n2-c2ccc(F)cc2)n1 | 20* | / | 0 | 10 | -20 | -16 | 10 | 13
N#CC(=Cc1ccc(O)cc1)C(N)=C(C#N)C#N | 23* | -2 | 0 | 22 | -8 | 4 | -4 | 6
S=c1nc(COc2ccccc2)[nH]c2ccccc12 | 31* | -3 | 0 | -50 | -85 | -27 | 5 | 13
CC(C)CC#Cc1ccc2c(c1)O[C@@H](CN(C)C(=O)Cc1cccnc1)[C@@H](C)CN([C@H](C)CO)S2(=O)=O | / | / | 0 | / | / | / | / | /
SMILES | NR2E3 ag-1 | miR-122 sensor | FGF22 binding | 697 NFkB inh | NR2E3 ag-2 | Jurkat NFkB inh | NR2E3 agonist cf | PPARg-NCOR2 ag
C[C@H]1CN([C@@H](C)CO)C(=O)c2cccc(NS(=O)(=O)c3cn(C)cn3)c2O[C@H]1CN(C)CC1CCCCC1 | / | 4[16.7 µM] | 0 | / | / | / | / | /
CN(C)N=Nc1ccc(S(N)(=O)=O)cc1 | -1 | -9 | 0 | 23 | -8 | -6 | / | /
CC1=NN(Cc2ccccc2)C(=O)C1 | 20* | -5 | / | -69 | -17 | 12 | -8 | -10
CC(C)(C)NC(=O)NC(=O)CN1CCN(Cc2ccccc2)CC1 | -2 | / | 0 | 0 | -6 | 1 | / | /
CN1N=C(C(C)(C)C)CC1=O | 3 | / | 0 | -4 | / | 14 | / | /
CC(=O)Nc1ccc(-c2ccc3nnc(C)n3n2)cc1 | 5 | -4 | 0 | -7 | 3 | 0 | / | /
O=C(O)c1ccc(N/N=C/c2cc3ccccc3nc2Cl)cc1 | -3 | / | 1 | -151 | -144 | -12 | / | /
CS(=O)(=O)N1[C@@H]2c3ccc(-c4cccc(F)c4)c(=O)n3C[C@H]1[C@H](CO)[C@H]2C(=O)N1CCOCC1 | / | -1[16.7 µM] | 0 | / | / | / | / | /
Cc1cc(N2C(=O)C(O)=C(C(=O)c3cc4ccccc4o3)C2c2cccc(Br)c2)no1 (stereo not given) | 38* | -6 | 1 | -11 | 31 | -7 | 48* | 46*
Cc1ccc(C(=O)C2=C(O)C(=O)N(Cc3cccnc3)C2c2ccc(OC(C)C)cc2)o1 (stereo not given) | 22* | / | 0 | -15 | 13 | -2 | 6 | 13
COc1cc(CN2CC3(CN(C(=O)Nc4c(C)noc4C)C3)c3c(n(C)c4cc(OC)ccc34)[C@H]2CO)cc(OC)c1 | / | / | 0 | / | / | / | / | /
O=C(C[C@H]1C=C[C@@H](NC(=O)c2cccc(F)c2)[C@@H](CO)O1)NCc1ccccc1 | / | -4[16.7 µM] | 0 | / | / | / | / | /
O=S(=O)(Nc1nc2cc3c(cc2nc1Cl)OCCO3)c1ccccc1 | 30* | / | 0 | 10 | -17 | -8 | 11 | 14

From PubChem BioAssay
